Sampled rows, rich in hits. Any-hit rate of the full collection: about 4.1%.
KCNQ1 inh – human KCNQ1 channel inhibition. P51787. CHO-K1 KCNQ1, FluxOR thallium flux fluorescence; hits give high values. B-score at 10 µM. 1.3% of 310,000 active;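 active means compounds whose thallium flux B-score, printed positive for inhibition, exceeds three library SD while starting fluorescence stays within three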;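 further: channel opened by potassium depolarization with thallium stimulus after 20 min compound exposure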
KCNK3 inh – human KCNK3 channel inhibition, primary screen. CHO-KCNK3 thallium flux, FluxOR fluorescence; hits give low values. B-score at 10 µM. O14649. 0.84% of 340,000 active;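 active means B-score under library mean minus 4 SD, starting fluorescence ratio at most library mean plus 5 SD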;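 further: more negative B-score means stronger inhibition of thallium flux through KCNK3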
Target sequence (O14649 whole entry, looked up): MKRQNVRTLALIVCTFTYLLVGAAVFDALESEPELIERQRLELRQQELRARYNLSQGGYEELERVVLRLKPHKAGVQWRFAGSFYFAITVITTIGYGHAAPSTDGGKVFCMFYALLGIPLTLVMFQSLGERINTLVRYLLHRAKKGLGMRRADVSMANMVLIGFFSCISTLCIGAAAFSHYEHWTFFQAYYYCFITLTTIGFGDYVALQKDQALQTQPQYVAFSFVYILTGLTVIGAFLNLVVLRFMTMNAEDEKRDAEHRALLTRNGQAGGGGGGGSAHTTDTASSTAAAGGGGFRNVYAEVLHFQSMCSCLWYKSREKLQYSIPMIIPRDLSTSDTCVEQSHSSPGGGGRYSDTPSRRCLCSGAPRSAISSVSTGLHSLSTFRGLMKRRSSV
hERG protect – shields human hERG channel from block by proarrhythmic agents | 0.51% of 310,000 active | Q12809 | CHO-hERG, FluxOR thallium flux, dofetilide IC70 present | AID 1511 | activation (rescue from dofetilide block), less the hit threshold, % at 10 µM;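 active means activation above the mean of controls blocked by dofetilide plus 5 SD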;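 further: thallium influx through hERG after potassium depolarization seen as dye fluorescence rise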
KCNQ1 pot – potentiators or activators of human KCNQ1 potassium channel. P51787. B-score at 10 µM. CHO-K1 KCNQ1, thallium flux FluxOR fluorescence; hits give high values. 0.35% of 310,000 active. AID 2648;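 active means fluorescence ratio B-score, a plate-corrected score, at least three library SD, with initial intensity B-score within 5 SD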
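Assay system: CHO-K1 cells stably expressing KCNQ1. Medium: assay buffer for compound exposure, DMSO matched across wells. Timing: 37 °C overnight plating, 90-min dark dye load, 20-min compound pretreatment. Signal: kinetic FluxOR fluorescence, 10 s baseline plus 110 s post-stimulus.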
KCNK9 block – inhibitors of human KCNK9 two-pore domain potassium channel; B-score at 10 µM; Q9NPC2; 1.2% of 310,000 active; AID 488922; HEK293 KCNK9, FluxOR thallium flux fluorescence; hits give low values;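 active means ratio B-score over 3 SD below the library mean, with starting fluorescence within 5 SD of its mean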;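 further: negative B-score means less thallium flux so channel inhibition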
Target sequence (Q9NPC2 whole entry, looked up, the tested form may be a part): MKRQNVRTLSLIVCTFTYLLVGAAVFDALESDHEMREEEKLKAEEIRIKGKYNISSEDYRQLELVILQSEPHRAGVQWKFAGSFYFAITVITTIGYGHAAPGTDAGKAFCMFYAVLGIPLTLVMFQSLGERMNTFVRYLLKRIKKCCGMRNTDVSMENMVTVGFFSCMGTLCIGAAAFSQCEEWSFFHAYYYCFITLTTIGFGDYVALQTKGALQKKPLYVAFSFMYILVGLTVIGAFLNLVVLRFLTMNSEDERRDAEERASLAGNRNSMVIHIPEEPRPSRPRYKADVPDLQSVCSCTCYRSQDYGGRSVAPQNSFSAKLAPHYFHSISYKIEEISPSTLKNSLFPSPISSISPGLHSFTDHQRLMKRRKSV
KCC2 mod – KCC2 (human) Cl- transport modulation. Q9H2X9. KCC2 cells, thallium flux FluoZin-2 fluorescence. B-score of Tl+ flux slope (higher = more flux/activation; lower = inhibition) at 10 µM. 2.2% of 190,000 active. AID 1456;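 active means thallium flux slope and its plate-corrected score both differing from the plate sample mean at a set confidence after two filtering rounds, in either direction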;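 further: slope of fluorescence scaled to starting intensity during 10 to 20 s after thallium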
KCC2 secondary – confirmation of human KCC2 transport modulators; shares compounds with KCC2 mod; 15% of 3,700 active; normalised thallium flux (F/F0 slope) at 10 µM; HEK293-KCC2, thallium flux, FluoZin2 fluorescence; hits give high values;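 active means thallium flux slope above the same plate's solvent-only control mean plus 3 SD; inconclusive means the two replicate wells disagree; inactive means no significant difference from solvent-only control wells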
KCC2 bumet counter – bumetanide-insensitive thallium flux in KCC2 cells with ouabain, counter-screen | shares compounds with KCC2 mod | HEK293-KCC2 + bumetanide/ouabain, thallium flux FluoZin2; hits give high values | normalized thallium flux at 10 µM | 49% of 3,700 active | AID 1714;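 active means thallium entry rate above the same plate's blocked-transporter control wells by more than 3 SD; inconclusive means the two repeat wells disagree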;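 further: raw slope of fluorescence over initial fluorescence between 10 and 20 s after thallium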
KCC2 secondary2 – KCC2 (human) modulation, second secondary assay. shares compounds with KCC2 mod. HEK293-KCC2, thallium flux FluoZin2 fluorescence; actives lie on both sides; F/F0 rise rate, 10–20 s post-thallium. normalized thallium flux at 10 µM. 23% of 3,700 active. AID 1715;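 active means thallium flux slope more than 3 SD above or below the plate's solvent-only control mean, mostly below; inconclusive means the two repeat wells disagreed; inactive means no significant shift from solvent-only controls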;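 further: raw slope with 0.1% DMSO as baseline and bumetanide as block control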
HEK counter1 – parental HEK flux effect, counter-screen. shares compounds with KCC2 mod. HEK293 parental cells, thallium flux FluoZin2, ouabain; baseline-ratio fluorescence slope, 10–20 s after thallium. thallium flux rate (normalised fluorescence) at 10 µM. 46% of 3,700 active. AID 1716;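 active means thallium flux rate significantly above the same plate's solvent-only control wells, beyond their mean plus 3 SD; inconclusive means the two replicate wells gave conflicting results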
KCC2 retest ouab – confirmation of human KCC2 modulators with ouabain; raw Tl+ flux slope (below DMSO = inhibition, above = activation) at 10 µM; shares compounds with KCC2 mod; HEK293-KCC2, thallium flux FluoZin2 fluorescence; bidirectional: low = inhibitor, high = activator; 48% of 3,700 active;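 active means thallium flux slope beyond 3 SD from same-plate DMSO control mean in most replicates, usually higher, sometimes lower; inconclusive means repeat tests gave conflicting results; inactive means no significant difference from controls in most replicates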;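 further: slope of initial-normalized fluorescence between seconds 10 and 20 after thallium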
HEK counter2 – parental HEK flux effect, counter-screen 2; 33% of 3,700 active; HEK293 parental, thallium flux FluoZin-2 fluorescence slope; thallium flux slope at 10 µM; shares compounds with KCC2 mod;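 active means thallium flux slope above the same plate's solvent-control mean plus 3 SD in both duplicate wells; inconclusive means duplicate wells that disagreed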;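 further: run without ouabain in cells lacking the KCC2 cotransporter; slope of fluorescence scaled to its starting value between 10 and 20 s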
Active calls of the source: *; i = inactive; u = inconclusive; x = no result given.

SMILES	KCNQ1 inh	KCNK3 inh	hERG protect	KCNQ1 pot	KCNK9 block	KCC2 mod	KCC2 secondary	KCC2 bumet counter	KCC2 secondary2	HEK counter1	KCC2 retest ouab	HEK counter2
CN1CCN(CCn2c(=S)[nH]c3ccccc3c2=O)CC1	i	i	-5	i	i	x	x	x	x	x	x	x
COc1cc(NC(=S)NC(=O)c2cccs2)ccc1NC(=O)C(C)C	i	i	-9	i	i	5.1*	0.0099	0.024*	0.03	0.01*	u	0.011*
COc1ccc(C(=O)NCc2ccc3c(c2)OCO3)cc1S(=O)(=O)N1CCCC1	x	i	x	x	x	x	x	x	x	x	x	x
CCOC(=O)c1cnc(-c2cccc(OC)c2)[nH]c1=O	i	i	-12	i	i	x	0.0067	u	0.034	0.0083	0.019	0.011
COc1cc2ccccc2cc1C(=O)NC(=S)Nc1cc(C(=O)O)ccc1C	i	i	-3	i	i	-7*	0.008	0.0085*	0.033	0.0064	0.017*	0.01
CCCc1ccc2oc(C(=O)N3CCCC3)c(C)c2c1	i	i	-4	i	i	x	x	x	x	x	x	x
O=c1[nH]c(=O)n(C2CCCO2)cc1Br (configuration not stated)	i	i	-13	i	i	3.9*	0.0087	0.0071	0.034	0.0078	0.021	0.01
CC(=O)COc1ccc2c(C)c(C)c(=O)oc2c1	i	i	-2	i	i	-1.7	x	x	x	x	x	x
O=C1C(=NO)C(c2ccccc2)Oc2ccccc21 (configuration not stated)	x	i	x	x	x	x	x	x	x	x	x	x
O=c1cnc2ccccc2n1Cc1ccccc1C(F)(F)F	i	i	-9	i	i	x	x	x	x	x	x	x
Cc1cc(F)ccc1S(=O)(=O)N1CCCCC1CCNC(=O)C(=O)NCc1ccccn1 (configuration not stated)	i	i	-17	i	i	x	x	x	x	x	x	x
O=[N+]([O-])c1ccc(-c2nc(=S)c3c(o2)CCCC3)cc1	i	i	1	i	i	34*	0.018*	0.027*	0.038	0.033*	0.042*	0.016*
CCOC(=O)/C(C#N)=C/C=C1\C=Cc2ccccc2N1CC	i	i	-6	i	i	-2.3	x	x	x	x	x	x
Cc1ccc(NC(=O)c2ccc(NS(=O)(=O)/C=C/c3ccccc3)cc2)nc1	i	i	-12	i	i	x	x	x	x	x	x	x
CCOC(=O)c1c(C)[nH]c(N=Nc2ccccc2)c1C	i	i	-10	i	i	5.2*	0.01	0.0097*	0.036	0.0091*	u	u
Oc1ccccc1/C=N/NC(=S)NC1CC2C=CC1C2 (configuration not stated)	i	i	-14	i	i	18*	u	0.052*	0.034	0.025*	0.031	0.014*
S=C(NCc1ccccc1)N1CCn2cccc2C1c1cccnc1 (configuration not stated)	i	i	-7	i	i	-2.9	x	x	x	x	x	x
CCC(=O)Oc1ccc(C(CC)C(CC)c2ccc(OC(=O)CC)cc2)cc1 (configuration not stated)	i	i	-6	i	i	11*	0.007	0.0049	0.029	0.008	0.02	0.011
CCN1CCCC1CNC(=O)c1cc2c(C)nc3ccccc3c2o1 (configuration not stated)	i	i	-10	i	i	0.83	x	x	x	x	x	x
COCCn1c(N2CCN(c3ccc(OC)cc3)CC2)nc2c1c(=O)n(C)c(=O)n2C	i	i	-8	i	i	x	0.0088	0.0056	0.031	0.0078	0.018	0.011
CC1CCCCN1C(=O)COC(=O)c1cc([N+](=O)[O-])ccc1N (configuration not stated)	i	i	-19	i	i	x	x	x	x	x	x	x
CS(=O)(=O)Nc1ccc(C(=O)N2CCN(c3ccccc3)CC2)cc1	i	i	-6	i	i	0.22	0.0077	0.0043	0.027	0.0078	0.018	0.0098
O=C(NC(=S)Nc1ccccc1)c1ccc(Br)o1	i	i	4	13*	i	111*	0.046*	0.19*	0.062*	0.1*	0.13*	0.036*
O=C(NC1CCCCC1)N1CCN(c2ncccn2)CC1	i	i	-12	i	i	x	x	x	x	x	x	x
CCOC(=O)c1ccc(Oc2nc(NC)nc(OC)n2)cc1	i	i	-8	i	i	-4.2*	0.0089	0.0071	0.036	0.0045	0.02	0.011
SMILES	KCNQ1 inh	KCNK3 inh	hERG protect	KCNQ1 pot	KCNK9 block	KCC2 mod	KCC2 secondary	KCC2 bumet counter	KCC2 secondary2	HEK counter1	KCC2 retest ouab	HEK counter2
CCCCC1(CC)SCC(=O)NC1=O (configuration not stated)	x	i	x	x	x	x	x	x	x	x	x	x
O=C1CC(O)(C(F)(F)F)Oc2c1ccc1ccccc21 (configuration not stated)	i	i	6.8*	8*	i	46*	0.0088	0.077*	0.065*	0.059*	0.067*	0.061*
CCOC(=O)C1CCN(C2CC(=O)N(c3cccc(Cl)c3)C2=O)CC1 (configuration not stated)	i	i	1	i	i	3*	0.0084	0.0085*	0.032	0.0075	0.022	0.0098
CC(=O)Nc1ccc(NC(=O)C(C)OC(=O)CCSc2ccccc2Cl)cc1 (configuration not stated)	x	i	x	x	x	x	x	x	x	x	x	x
COc1ccc(C(=O)N(Cc2ccccc2)c2cccc(C)c2)cc1	i	i	-11	i	i	x	x	x	x	x	x	x
O=C(CS(=O)(=O)c1ccccc1)NCc1ccccc1	i	i	-6	i	i	x	x	x	x	x	x	x
CC(=O)c1cccc(NC(=O)COC(=O)COc2c(Cl)cc(Cl)c3ccc(C)nc23)c1	i	i	-5	i	i	4.6*	0.01	0.019*	0.032	0.013*	0.025	0.011*
Cc1ccc(NC(=O)CSc2ccc(-c3ccco3)nn2)cc1	i	i	2	i	i	-3.3*	0.018	0.0052	0.022*	0.0076	0.013	0.01

Screens deposited in PubChem BioAssay by several laboratories.
